In ChEMBL document CHEMBL4406821, “Novel dual inhibitors targeting CDK4 and VEGFR2 synergistically suppressed cancer progression and angiogenesis” (Eur J Med Chem, 2019):

Legend:
[1] = target: CDK4/Cyclin D3 (Homo sapiens) (UniProt P11802+P30281); assay: Inhibition of recombinant full length human CDK4/Cyclin D3 using Rb-fragmen as substrate at 1 uM incubated for 40 mins by [gamma-33P]-ATP based radiometric assay relative to control; assay type: protein-complex assay
Summary of the method: (§1)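 Kinase panel profiling at 1 μM performed by Eurofins KinaseProfiler; percent inhibition reported as mean of two independent experiments.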

[2] = target: Vascular endothelial growth factor receptor 2 (Homo sapiens, UniProt P35968); assay: Inhibition of recombinant human VEGFR2 (790 to end residues) using myelin ba as substrate at 1 uM incubated for 40 mins by [gamma-33P]-ATP based radiometric assay relative to control; summary of the method: as §1
HeLa = assay: Antiproliferative activity against human HeLa cells assessed as reduction in cell viability measured after 72 hrs by CCK8 assay; assay type: functional, cell-based
Summary of the method: (§2)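 Cells were seeded at 3×10³ cells/well and exposed to a range of concentrations or vehicle for 72 h. Viability was read by CCK-8 at 450 nm, with DMSO as blank and five replicates per sample. IC50 was calculated from the dose-response.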

T47D = assay: Antiproliferative activity against human T47D cells assessed as reduction in cell viability measured after 72 hrs by CCK8 assay; assay type: functional, cell-based; summary of the method: as §2

Vascular endothelial growth factor receptor 2, sequence (P35968 whole entry): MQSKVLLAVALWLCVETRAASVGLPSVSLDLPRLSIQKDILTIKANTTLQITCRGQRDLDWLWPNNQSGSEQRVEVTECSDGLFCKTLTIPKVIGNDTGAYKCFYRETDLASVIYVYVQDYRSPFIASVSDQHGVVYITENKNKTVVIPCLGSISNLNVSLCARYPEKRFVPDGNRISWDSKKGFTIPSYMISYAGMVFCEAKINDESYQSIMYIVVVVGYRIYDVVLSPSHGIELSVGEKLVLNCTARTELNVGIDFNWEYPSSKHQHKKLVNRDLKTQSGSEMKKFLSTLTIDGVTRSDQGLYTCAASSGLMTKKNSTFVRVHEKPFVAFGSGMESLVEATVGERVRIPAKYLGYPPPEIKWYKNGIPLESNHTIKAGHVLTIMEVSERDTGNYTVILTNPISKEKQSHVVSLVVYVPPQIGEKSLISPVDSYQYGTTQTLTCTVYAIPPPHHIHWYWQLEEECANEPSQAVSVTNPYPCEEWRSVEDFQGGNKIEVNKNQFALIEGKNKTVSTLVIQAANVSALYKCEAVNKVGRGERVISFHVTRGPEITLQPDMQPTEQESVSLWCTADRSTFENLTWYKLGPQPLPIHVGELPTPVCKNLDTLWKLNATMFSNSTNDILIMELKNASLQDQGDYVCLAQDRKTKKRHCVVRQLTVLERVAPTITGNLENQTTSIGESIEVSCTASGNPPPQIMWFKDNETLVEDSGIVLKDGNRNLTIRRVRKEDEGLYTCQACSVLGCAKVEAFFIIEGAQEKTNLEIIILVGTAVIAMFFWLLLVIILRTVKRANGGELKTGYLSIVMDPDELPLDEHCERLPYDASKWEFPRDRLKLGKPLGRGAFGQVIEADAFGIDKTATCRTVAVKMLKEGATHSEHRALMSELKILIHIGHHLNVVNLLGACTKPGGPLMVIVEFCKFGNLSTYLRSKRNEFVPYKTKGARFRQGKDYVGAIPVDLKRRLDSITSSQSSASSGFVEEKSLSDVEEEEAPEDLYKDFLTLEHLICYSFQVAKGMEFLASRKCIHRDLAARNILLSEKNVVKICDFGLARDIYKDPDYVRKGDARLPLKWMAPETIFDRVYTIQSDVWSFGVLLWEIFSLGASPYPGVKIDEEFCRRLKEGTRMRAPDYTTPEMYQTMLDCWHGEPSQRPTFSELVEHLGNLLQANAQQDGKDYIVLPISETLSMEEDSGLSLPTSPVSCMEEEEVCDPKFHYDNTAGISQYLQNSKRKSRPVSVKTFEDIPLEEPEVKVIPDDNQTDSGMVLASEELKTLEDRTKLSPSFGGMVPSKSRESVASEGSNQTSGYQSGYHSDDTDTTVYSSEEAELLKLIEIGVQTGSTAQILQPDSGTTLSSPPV

Compound | inhibition [1] | inhibition [2] | IC50 (HeLa) | IC50 (T47D)
Cc1nc2c(F)cc(-c3nc(Nc4ccc(CNC(=O)C5(C(=O)Nc6ccc(C(F)(F)F)cc6)CC5)cc4)ncc3F)cc2n1C(C)C | 37% | 74% | – | –
CC(C)n1nnc2ccc(-c3nc(Nc4ccc(NC(=O)C5(C(=O)Nc6cccc(F)c6)CC5)cc4)ncc3F)cc21 | 79% | 69% | – | –
CC(C)n1nnc2ccc(-c3nc(Nc4ccc(NC(=O)C5(C(=O)Nc6ccc(F)cc6)CC5)cc4)ncc3F)cc21 | 69% | 84% | – | –
CC(C)n1nnc2ccc(-c3nc(Nc4ccc(NC(=O)C5(C(=O)Nc6cccc(Br)c6)CC5)cc4)ncc3F)cc21 | 34% | 55% | – | –
Cc1nc2c(F)cc(-c3nc(Nc4ccc(CNC(=O)C5(C(=O)Nc6ccc(Cl)cc6)CC5)cc4)ncc3F)cc2n1C(C)C | 88% | 91% | – | –
CC(C)n1nnc2ccc(-c3nc(Nc4ccc(NC(=O)C5(C(=O)Nc6ccc(Br)cc6)CC5)cc4)ncc3F)cc21 | 24% | 52% | – | –
Cc1cccc(NC(=O)C2(C(=O)Nc3ccc(Nc4ncc(F)c(-c5ccc6nnn(C(C)C)c6c5)n4)cc3)CC2)c1 | 75% | 73% | – | –
Cc1nc2c(F)cc(-c3nc(Nc4ccc(CNC(=O)C5(C(=O)Nc6ccc(Cl)c(C(F)(F)F)c6)CC5)cc4)ncc3F)cc2n1C(C)C | 51% | 57% | – | –
CC(C)n1nnc2ccc(-c3nc(Nc4ccc(NC(=O)C5(C(=O)Nc6cccc(Cl)c6)CC5)cc4)ncc3F)cc21 | 50% | 60% | – | –
CC(C)n1nnc2ccc(-c3nc(Nc4ccc(NC(=O)C5(C(=O)Nc6ccc(Cl)cc6)CC5)cc4)ncc3F)cc21 | 21% | 59% | – | –
Cc1ccc(NC(=O)C2(C(=O)Nc3ccc(Nc4ncc(F)c(-c5ccc6nnn(C(C)C)c6c5)n4)cc3)CC2)cc1 | 81% | 78% | – | –
CC(C)n1nnc2ccc(-c3nc(Nc4ccc(NC(=O)C5(C(=O)Nc6ccc(C(F)(F)F)cc6)CC5)cc4)ncc3F)cc21 | 31% | 56% | – | –
CC(C)n1nnc2ccc(-c3nc(Nc4ccc(NC(=O)C5(C(=O)Nc6ccc(Cl)c(C(F)(F)F)c6)CC5)cc4)ncc3F)cc21 | 8% | 41% | – | –
CN(C)C(=O)c1cc2cnc(Nc3ccc(NC(=O)C4(C(=O)Nc5ccc(F)cc5)CC4)cc3)nc2n1C1CCCC1 | – | 0% | – | –
CC(C)n1nnc2ccc(-c3nc(Nc4ccc(NC(=O)C5(C(=O)Nc6cccc(C(F)(F)F)c6)CC5)cc4)ncc3F)cc21 | 13% | 46% | – | –

The next lines start with the values.

inhibition [1] | inhibition [2] | IC50 (HeLa) | IC50 (T47D) | Compound
76% | 74% | – | – | Cc1nc2c(F)cc(-c3nc(Nc4ccc(NC(=O)C5(C(=O)Nc6ccc(Cl)cc6)CC5)cc4)ncc3F)cc2n1C(C)C
31% | 80% | – | – | Cc1nc2c(F)cc(-c3nc(Nc4ccc(NC(=O)C5(C(=O)Nc6cccc(C(F)(F)F)c6)CC5)cc4)ncc3F)cc2n1C(C)C
34% | 68% | – | – | Cc1nc2c(F)cc(-c3nc(Nc4ccc(NC(=O)C5(C(=O)Nc6ccc(Cl)c(C(F)(F)F)c6)CC5)cc4)ncc3F)cc2n1C(C)C
90% | 91% | 597 nM | 120 nM | Cc1nc2c(F)cc(-c3nc(Nc4ccc(NC(=O)C5(C(=O)Nc6ccc(Br)cc6)CC5)cc4)ncc3F)cc2n1C(C)C
93% | 90% | 330 nM | 109 nM | Cc1nc2c(F)cc(-c3nc(Nc4ccc(CNC(=O)C5(C(=O)Nc6ccc(Br)cc6)CC5)cc4)ncc3F)cc2n1C(C)C
74% | 90% | – | – | Cc1nc2c(F)cc(-c3nc(Nc4ccc(NC(=O)C5(C(=O)Nc6cccc(Cl)c6)CC5)cc4)ncc3F)cc2n1C(C)C
98% | 91% | 191 nM | 25.5 nM | Cc1nc2c(F)cc(-c3nc(Nc4ccc(NC(=O)C5(C(=O)Nc6ccc(F)cc6)CC5)cc4)ncc3F)cc2n1C(C)C
97% | 95% | 252 nM | 771 nM | Cc1ccc(NC(=O)C2(C(=O)NCc3ccc(Nc4ncc(F)c(-c5cc(F)c6nc(C)n(C(C)C)c6c5)n4)cc3)CC2)cc1
97% | 95% | 178 nM | 202 nM | Cc1cccc(NC(=O)C2(C(=O)Nc3ccc(Nc4ncc(F)c(-c5cc(F)c6nc(C)n(C(C)C)c6c5)n4)cc3)CC2)c1
74% | 80% | – | – | Cc1nc2c(F)cc(-c3nc(Nc4ccc(NC(=O)C5(C(=O)Nc6ccc(C(F)(F)F)cc6)CC5)cc4)ncc3F)cc2n1C(C)C
83% | 90% | – | – | Cc1nc2c(F)cc(-c3nc(Nc4ccc(NC(=O)C5(C(=O)Nc6cccc(Br)c6)CC5)cc4)ncc3F)cc2n1C(C)C
96% | 90% | 106 nM | 29.3 nM | Cc1nc2c(F)cc(-c3nc(Nc4ccc(NC(=O)C5(C(=O)Nc6cccc(F)c6)CC5)cc4)ncc3F)cc2n1C(C)C
